Data on one compound can be found in ChEMBL document CHEMBL3864151, “Discovery of imidazopyridazines as potent Pim-1/2 kinase inhibitors” (Bioorg Med Chem Lett, 2016).

Values after ≈ are worked out from the molar mass of the structure shown.

The nature of series [1]: Antiproliferative activity against human KMS11 cells after 72 hrs by CellTiter-Glo assay. Format: functional, cell-based. Particulars: KMS-11, 72 h. Background: ATP-based viability assays read luminescence as a measure of living cells.
Series [2] has as its target Serine/threonine-protein kinase VRK2 (Homo sapiens) (UniProt Q86Y07). Put plainly: Competitive binding affinity to partial length wild type human VRK2 expressed in mammalian expression system at 10 uM by kinomescan method relative to control. In short, it runs like this:
(§1)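 DiscoveRX scanMAX kinase panel of protein and lipid kinases and common mutants; competitive binding of compound at 10 µM expressed as percentage of control (POC).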

For series [3], the target named is Serine/threonine-protein kinase TAO2 (Homo sapiens) (UniProt Q9UL54). Put plainly: Competitive binding affinity to partial length wild type human TAOK2 expressed in mammalian expression system at 10 uM by kinomescan method relative to control. The method in brief:
as §1

In series [4] the target is Serine/threonine-protein kinase TAO3 (Homo sapiens) (UniProt Q9H2K8). Put plainly: Competitive binding affinity to partial length wild type human TAOK3 expressed in mammalian expression system at 10 uM by kinomescan method relative to control. The method in brief: as §1
Series [5] can be described thus: Aqueous solubility in pH 7.4 PBS after 48 to 72 hrs by HPLC analysis. It counts as physicochemical. The method in brief:
(§2)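 Aqueous solubility determined in 0.01N HCl, PBS (pH 7.4) and FaSIF (pH 6.8).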

The nature of series [6]: Antiproliferative activity against human KMS-12-BM cells after 72 hrs by CellTiter-Glo assay. It counts as functional, cell-based.
Series [7] can be described thus: Antiproliferative activity against human NCI-H929 cells after 72 hrs by CellTiter-Glo assay. Format: functional, cell-based. Particulars: NCI-H929, 72 h.
The target of series [8] is Casein kinase II subunit alpha' (Homo sapiens) (UniProt P19784). Put plainly: Competitive binding affinity to full length wild type human CSNK2A2 expressed in mammalian expression system at 10 uM by kinomescan method relative to control. The method in brief:
as §1

A short description of series [9]: Volume of distribution at steady state in Sprague-Dawley rat at 2 mg/kg, iv. Format: ADME, organism-based. Particulars: in vivo, read-out: Vdss. The method in brief:
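Male Sprague Dawley rats, 3 animals per dosing route, mean values. iv dose 2 mg/kg as a solution in DMSO; po dose 5 mg/kg in 1% Tween 80, 2% HPMC, 97% water/methanesulfonic acid pH 2.2.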

Series [10] can be described thus: Antiproliferative activity against human MOLP8 cells after 72 hrs by CellTiter-Glo assay. Format: functional, cell-based. Particulars: MOLP-8, 72 h.
A short description of series [11]: Aqueous solubility in 0.01N HCl after 48 to 72 hrs by HPLC analysis. It counts as physicochemical. In short, it runs like this: as §2
Series [12] in a line: Antiproliferative activity against human KMM1 cells after 72 hrs by CellTiter-Glo assay. Particulars: KMM-1, 72 h. It counts as functional, cell-based.
The target in series [13] is Glycogen synthase kinase-3 beta (Homo sapiens) (UniProt P49841). Put plainly: Competitive binding affinity to full length wild type human GSK3B expressed in mammalian expression system at 10 uM by kinomescan method relative to control. The method in brief: as §1
The target in series [14] is Serine/threonine-protein kinase TAO1 (Homo sapiens) (UniProt Q7L7X3). Put plainly: Competitive binding affinity to partial length wild type human TAOK1 expressed in mammalian expression system at 10 uM by kinomescan method relative to control. In short, it runs like this: as §1
Series [15] addresses Homeodomain-interacting protein kinase 3 (Homo sapiens) (UniProt Q9H422). The series is described as follows: Competitive binding affinity to partial length wild type human HIPK3 expressed in mammalian expression system at 10 uM by kinomescan method relative to control. The method in brief: as §1
The nature of series [16]: Antiproliferative activity against human L363 cells after 72 hrs by CellTiter-Glo assay. Format: functional, cell-based. Particulars: L-363, 72 h.

Usually IC50 stands for the concentration that gives 50% inhibition. Read a high IC50 as a need for much substance. What is called solubility is how much of the substance goes into solution per volume. A lower solubility goes with little dissolved substance. Regarding `C[C@@H]1C[C@H](N)CN(c2ccncc2Nc2ncc3ccc(-c4c(F)cccc4F)nn23)C1`, the half-maximal inhibitory concentration (IC50) was 100 nM in [1]; 216 nM in series [6]; 337 nM in series [7]; 58 nM in series [10]; 2120 nM in [12]; 332 nM in series [16]. Also, the Activity is 9.2% in series [2]; 7.8% in series [3]; 0.4% in [4]; 2% in series [8]; 2.3% in series [13]; 0.6% in series [14]. Further, the Activity in [15] was 1.2%. Further, the solubility was determined as 180 µg/mL (≈ 413 µM) in series [5] and 200 µg/mL (≈ 459 µM) in series [11]. The Vd in series [9] was 7.3 L/kg.
